Reference: ChEMBL document CHEMBL1126734, “Synthesis of phosphocholine and quaternary amine ether lipids and evaluation of in vitro antineoplastic activity” (1993)

Legend:
HL-60 [1] = assay: Trypan blue exclusion assay (TB) was carried out for 48 h and the in vitro ID50 value was evaluated in the HL-60 leukemic cell system (n=3); format: functional; settings: Homo sapiens, HL-60, 48 h; read-out: ID50 (the source's name)
Outline: (§1)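 HL-60 human promyelocytic leukemia cells were grown in suspension in RPMI 1640 with 10% heat-inactivated FBS, penicillin/streptomycin, 2 mM L-glutamine and 0.22% NaHCO3 at 37 °C under 5% CO2. Cells at 5 × 10^5/mL were exposed to various inhibitor concentrations diluted from ethanol stocks into medium for 48 h. Trypan blue in PBS was then added and viable cells were counted by hemocytometer. Triplicate determinations; values in μM.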

HL-60 [2] = assay: Standard thymidine incorporation assay (TdR) was carried out for 48 hr and involved a 24-h pulse of [3H]- thymidine (n=3) and ID50 value was evaluated; format: functional; settings: Homo sapiens, read-out: ID50 (the source's name)
Outline: (§2)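 HL-60 human promyelocytic leukemia cells in RPMI 1640 with 10% heat-inactivated FBS, 37 °C, 5% CO2. Log-phase cells seeded at 5 × 10^4/well with inhibitor dilutions from ethanol stocks (1 or 10 mg/mL). At 24 h, pulsed with 1.0 μCi [methyl-3H]thymidine (6.7 Ci/mmol) for a further 24 h. Harvested onto glass fiber filters and counted by liquid scintillation as % of control. Quadruplicate determinations. Values in μM.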

HL-60 [3] = assay: Standard thymidine incorporation assay (TdR) was carried out for 48 hr and involved a 24-h pulse of [3H]- thymidine (n=2) and ID50 value was evaluated; format: functional; settings: Homo sapiens, read-out: ID50 (the source's name); outline: as §2
HL-60 [4] = assay: Standard thymidine incorporation assay (TdR) was carried out for 48 hr and involved a 24-h pulse of [3H]- thymidine (n=1) and ID50 value was evaluated; format: functional; settings: Homo sapiens, read-out: ID50 (the source's name); outline: as §2
HL-60 [5] = assay: Standard thymidine incorporation assay (TdR) was carried out for 48 hr with an 8 hr pulse of [3H]- thymidine (TdR8) (n=3) and ID50 value was evaluated; format: functional; settings: Homo sapiens, read-out: ID50 (the source's name)
Outline: (§3)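 HL-60 leukemia suspension cultures grown in RPMI 1640/10% FBS at 37 °C, 5% CO2. Cells seeded at 5 × 10^4/well with inhibitors diluted from ethanol stocks. 48-h exposure, with 1.0 μCi [methyl-3H]thymidine (6.7 Ci/mmol) added for the last 8 h. Filter-harvested cells counted by liquid scintillation, uptake expressed as percent of control. Quadruplicate determinations. Results in μM.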

HL-60 [6] = assay: Trypan blue exclusion assay (TB) was carried out for 48 hr and the in vitro ID50 value was evaluated in the HL-60 leukemic cell system (n=1); format: functional, Homo sapiens; settings: read-out: ID50 (the source's name); outline: as §1
HL-60 [7] = assay: Standard thymidine incorporation assay (TdR) was carried out for 48 hr with an 8 hr pulse of [3H]- thymidine (TdR8) (n=1) and ID50 value was evaluated; format: functional; settings: Homo sapiens, read-out: ID50 (the source's name); outline: as §3
HL-60 [8] = assay: Standard thymidine incorporation assay (TdR) was carried out for 48 hr with an 8 hr pulse of [3H]- thymidine (TdR8) (n=4) and ID50 value was evaluated; format: functional; settings: Homo sapiens, read-out: ID50 (the source's name); outline: as §3
HL-60 [9] = assay: Standard thymidine incorporation assay (TdR) was carried out for 48 hr with an 8 hr pulse of [3H]- thymidine (TdR8) (n=16) and ID50 value was evaluated; format: functional; settings: Homo sapiens, read-out: ID50 (the source's name); outline: as §3
HL-60 [10] = assay: Trypan blue exclusion assay (TB) was carried out for 48 hr and the in vitro ID50 value was evaluated in the HL-60 leukemic cell system (n=33); format: functional; settings: Homo sapiens, HL-60, 48 h; read-out: ID50 (the source's name); outline: as §1
HL-60 [11] = assay: Standard thymidine incorporation assay (TdR) was carried out for 48 hr and involved a 24-h pulse of [3H]- thymidine (n=21) and ID50 value was evaluated; format: functional; settings: Homo sapiens, read-out: ID50 (the source's name); outline: as §2
HL-60 [12] = assay: Trypan blue exclusion assay (TB) was carried out for 48 hr and the in vitro ID50 value was evaluated in the HL-60 leukemic cell system (n=2); format: functional; settings: Homo sapiens, HL-60, 48 h; read-out: ID50 (the source's name); outline: as §1

CCCCCCCCCCCCCCCCCC(=O)NCCCOP(=O)([O-])OCC[N+](C)(C)C
IC50 (HL-60 [1]): 5.48 µM | IC50 (HL-60 [2]): 6.08 µM

CCCCCCCCCCCCCCCCCCOCC(C[N+]1(C)CCC(O)CC1)OCC (configuration not stated)
IC50 (HL-60 [3]): 4.3 µM

CCCCCCCCCCCCCCCCSCC(C[N+](C)(C)CCO)OCCCCCC (configuration not stated)
IC50 (HL-60 [4]): 7.15 µM

CCCCCCCCOCC(C[N+](C)(C)C)OC (configuration not stated)
IC50 (HL-60 [1]): 21.2 µM | IC50 (HL-60 [5]): 27 µM

CCCCCCCCCCCCCCCCCCOCC(C[N+]1(C)CCOCC1)OCC (configuration not stated)
IC50 (HL-60 [6]; Homo sapiens, HL-60, 48 h): 2.92 µM | IC50 (HL-60 [3]): 3.92 µM

CCCCCCCCCCCCCCCCSCC(C[N+](C)(C)C)OCCCCC (configuration not stated)
IC50 (HL-60 [6]; Homo sapiens, HL-60, 48 h): 6.14 µM | IC50 (HL-60 [4]): 4.97 µM | IC50 (HL-60 [7]): 5.02 µM

CCCCCCCCCCCCCCCCSCC[N+](C)(C)CCO
IC50 (HL-60 [4]): 3.95 µM

CCCCCCCCCCCCCCCCCCCC(=O)NCC(COP(=O)([O-])OCC[N+](C)(C)C)OCC (configuration not stated)
IC50 (HL-60 [1]): 3.17 µM | IC50 (HL-60 [8]): 2.71 µM | IC50 (HL-60 [3]): 3.39 µM

CCCCCCCCCCCCCCCCSCC(COP(=O)([O-])OCC[N+](C)(C)C)OCC (stereo in doubt; 2)
IC50 (HL-60 [6]): 2.25 µM | IC50 (HL-60 [2]): 2.19 µM | IC50 (HL-60 [5]): 3.11 µM

CCCCCCCCCCCCCCCCSCCC[N+]1(C)CCC(O)C1 (configuration not stated)
IC50 (HL-60 [4]): 3.77 µM

CCCCCCCCCCCCCCCCSCC(COC)C[N+](C)(C)C (configuration not stated)
IC50 (HL-60 [4]): 3.52 µM

CCCCCCCCCCCCCCCCOCC(COCCCC[N+](C)(C)CCCO)OC (configuration not stated)
IC50 (HL-60 [1]): 1.83 µM | IC50 (HL-60 [8]): 1.21 µM | IC50 (HL-60 [3]): 1.98 µM

CCCCCCCCCCCCCCCCCCOCC(COP(=O)([O-])OCC[N+](C)(C)C)OC (configuration not stated) [EDELFOSINE]
IC50 (HL-60 [9]): 2.41 µM | IC50 (HL-60 [10]): 2.48 µM | IC50 (HL-60 [11]): 2.38 µM

CCCCCCCCCCCCCCCCCC(=O)NCCCOP(=O)([O-])OCC[n+]1ccccc1
IC50 (HL-60 [1]): 4.16 µM | IC50 (HL-60 [2]): 4.33 µM

CCCCCCCCCCCCCCCCCCSCC(C)(COP(=O)([O-])OCC[N+](C)(C)C)OCC (configuration not stated)
IC50 (HL-60 [12]): 3.83 µM

CCCCCCCCCCCCCCCCCC(=O)NCC(COP(=O)([O-])OCC[N+](C)(C)C)OCCCCCCCCCCCCCC (configuration not stated)
IC50 (HL-60 [2]): > 100 µM

CCCCCCCCCCCCCCCCSCC(COP(=O)([O-])OCC[N+](C)(C)C)OCC (stereo in doubt; 5)
IC50 (HL-60 [6]): 6.75 µM

CCCCCCCCCCCCSCC(C[N+](C)(C)C)OC (configuration not stated)
IC50 (HL-60 [4]): 2.26 µM

CCCCCCCCCCCCCCCCOCC(CSCC[N+](C)(C)C)OC (configuration not stated)
IC50 (HL-60 [1]): 2.23 µM | IC50 (HL-60 [8]): 1.85 µM | IC50 (HL-60 [3]): 2.4 µM

CCCCCCCCCCCCCCCCSCC(C[N+]1(C)CCCC1)OCC (configuration not stated)
IC50 (HL-60 [4]): 2.09 µM | IC50 (HL-60 [7]): 1.9 µM
